This is an account of results in ChEMBL document CHEMBL4052644, “Synthesis of novel benzylidene analogues of betulinic acid as potent cytotoxic agents” (Eur J Med Chem, 2017).

One test deals with DLD-1. Nature of the test: Cytotoxicity against human DLD1 cells assessed as cell growth inhibition after 18 hrs. The format is functional, cell-based. Conditions: DLD-1, 18 h.
The subject of test [1] is A549. The test is described as follows: Growth inhibition of human A549 cells after 18 hrs. Particulars: A549, 18 h. It counts as functional, cell-based. In short, it runs like this:
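Sulforhodamine B (SRB) assay on A-549 human lung cancer cells. Compounds were first screened at 10 µM. Those active at 10 µM were retested at 1, 2.5 and 5 µM, and IC50 was calculated from these concentrations.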

Test [2] is described as follows: Selectivity index, ratio of IC50 for human FR2 cells to IC50 for human HCT116 cells. The format is functional. In outline:
(§1)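 Selectivity index is the IC50 in normal breast epithelial fR2 cells divided by the IC50 in each cancer line. All IC50 values come from the SRB assay.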

In test [3] the test system is HCT-116. Nature of the test: Antimigratory activity in human HCT116 cells assessed as inhibition of wound closure after 24 hrs by wound healing assay. It counts as functional, cell-based. In outline:
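HCT 116 monolayers were scratched, then treated at 1.4, 2.0 and 2.5 µM for 24 h. Wound area was measured at 0 and 24 h. Migration was derived from the recovered scratch area relative to 0 h and to the matching control.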

Test [4] deals with HCT-116. The test is described as follows: Antiproliferative activity against human HCT116 cells assessed as reduction in colony formation after 14 days by crystal violet staining based clonogenic assay. It counts as functional, cell-based. In short, it runs like this:
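HCT 116 cells were treated at 0.7, 1.4 and 2.8 µM. Colonies formed over 14 days of treatment and were compared with untreated control.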

The subject of test [5] is HCT-116. The test is described as follows: Cytotoxicity against human HCT116 cells assessed as reduction in cell viability after 48 hrs by SRB assay. Particulars: HCT-116, 48 h. It counts as functional, cell-based. In short, it runs like this: (§2)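 SRB assay. Compounds active at 10 µM in the primary screen were retested at 1, 2.5 and 5 µM, and IC50 was calculated from these concentrations. The normal breast epithelial line fR2 was tested alongside the cancer lines.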
(In general: The SRB assay estimates cell density from bound dye.)

Test [6] relates to HCT-116. Nature of the test: Growth inhibition of human HCT116 cells at 10 uM after 48 hrs by SRB assay relative to control. Particulars: HCT-116, 48 h, read-out: GI. The format is functional. In outline: (§3)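 Primary SRB screen of every compound at a single concentration of 10 µM. Growth inhibition is expressed relative to control.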
The nature of test [7]: Cytotoxicity against human FR2 cells assessed as reduction in cell viability after 48 hrs by SRB assay. It counts as cell-based. Particulars: FR2, 48 h. In short, it runs like this: as §2
A short description of test [8]: Selectivity index, ratio of IC50 for human FR2 cells to IC50 for human PC3 cells. The format is functional. In short, it runs like this:
as §1

Test [9] relates to MIA PaCa-2. The test is described as follows: Growth inhibition of human MIAPaCa2 at 10 uM after 48 hrs by SRB assay relative to control. The format is functional. Conditions: MIA PaCa-2, 48 h, read-out: GI. In short, it runs like this:
as §3

Test [10] concerns A549. The test is described as follows: Cytotoxicity against human A549 cells assessed as reduction in cell viability after 48 hrs by SRB assay. The format is functional, cell-based. Conditions: A549, 48 h. In short, it runs like this:
as §2

For test [11], the system named is A549. Nature of the test: Growth inhibition of human A549 cells at 10 uM after 48 hrs by SRB assay relative to control. The format is functional. Conditions: A549, 48 h, read-out: GI. In outline: as §3
Test [12] concerns PC-3. The test is described as follows: Cytotoxicity against human PC3 cells assessed as reduction in cell viability after 48 hrs by SRB assay. The format is functional, cell-based. Particulars: PC-3, 48 h. In short, it runs like this:
as §2

Test [13] has as its system HCT-116. Nature of the test: Induction of morphological changes in human HCT116 cells assessed as change in cell morphology after 24 hrs by phase contrast microscopic method. The format is functional, cell-based. In outline:
(§4)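 HCT 116 cells were treated at 0.7, 1.4, 2.0 and 2.5 µM for 24 h, then examined under a phase contrast microscope for growth arrest and morphological change.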

A short description of test [14]: Selectivity index, ratio of IC50 for human FR2 cells to IC50 for human A549 cells. The format is functional. In outline:
as §1

For test [15], the system named is MCF7. Nature of the test: Cytotoxicity against human MCF7 cells assessed as reduction in cell viability after 48 hrs by SRB assay. It counts as functional, cell-based. Conditions: MCF7, 48 h. In outline: as §2
A short description of test [16]: Selectivity index, ratio of IC50 for human FR2 cells to IC50 for human MIAPaCa2 cells. It counts as functional. In outline: as §1
A short description of test [17]: Selectivity index, ratio of IC50 for human FR2 cells to IC50 for human MCF7 cells. The format is functional. In outline:
as §1

The subject of test [18] is MCF7. Nature of the test: Growth inhibition of human MCF7 cells at 10 uM after 48 hrs by SRB assay relative to control. The format is functional. Conditions: MCF7, 48 h, read-out: GI. In short, it runs like this: as §3
Test [19] deals with HCT-116. The test is described as follows: Induction of morphological changes in human HCT116 cells assessed as cell growth arrest after 24 hrs by phase contrast microscopic method. The format is functional, cell-based. In short, it runs like this: as §4
In test [20] the test system is PC-3. Nature of the test: Growth inhibition of human PC3 cells at 10 uM after 48 hrs by SRB assay relative to control. The format is functional. Particulars: PC-3, 48 h, read-out: GI. In outline: as §3
Test [21] has as its system MIA PaCa-2. Nature of the test: Cytotoxicity against human MIAPaCa2 cells assessed as reduction in cell viability after 48 hrs by SRB assay. The format is functional, cell-based. Conditions: MIA PaCa-2, 48 h. In short, it runs like this:
as §2

The subject of test [22] is HCT-116. The test is described as follows: Induction of mitochondrial membrane potential loss in human HCT116 cells after 24 hrs by rhodamine-123 dye based fluorescence microscopy. It counts as functional, cell-based. In short, it runs like this: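 HCT-116 cells were treated at 0.7, 1.4, 2.0 and 2.5 µM and stained with rhodamine-123. Loss of membrane potential was read as a decrease in fluorescence compared with untreated cells.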

Broadly, the pIC50 is the negative decadic logarithm of the IC50, by convention in mol/L.

pIC50: −log10 of the molar value.

Regarding `C=C(C)[C@@H]1CC[C@]2(COC(C)=O)CC[C@]3(C)[C@H](CC[C@@H]4[C@@]5(C)CC[C@H](O[C@H]6O[C@H](CO)[C@@H](O)[C@H](O)[C@H]6O)C(C)(C)[C@@H]5CC[C@]43C)[C@@H]12`, the pIC50 in the test with DLD-1 is 5.35.
Take `C=C(C)[C@@H]1CC[C@]2(C(=O)OCC(N)(CO)CO)CC[C@]3(C)[C@H](CC[C@@H]4[C@@]5(C)CC[C@H](OC(C)=O)C(C)(C)[C@@H]5CC[C@]43C)[C@@H]12`: the pIC50 in the test on A549 [1] is 5.60.
With `C=C(C)[C@@H]1CC[C@]2(C(=O)O)CC[C@]3(C)[C@H](CC[C@@H]4[C@@]5(C)C/C(=C\c6ccc([N+](=O)[O-])cc6)[C@H](O)C(C)(C)[C@@H]5CC[C@]43C)[C@@H]12`, the “Ratio IC50” value in test [2] is reported as 12.35; in test [8], 10.5; in test [14] it was 11.2; in test [16], 5.25; in test [17], 4.8. Also, the inhibition result in the test with HCT-116 [3] and in the test with HCT-116 [4] was “Dose-dependent effect” each time. Further, the pIC50 was 5.87 in the test on HCT-116 [5]; 4.77 in test [7]; 5.82 with A549 [10]; 5.80 in the test with PC-3 [12]; 5.46 with MCF7 [15]; 5.49 in the test with MIA PaCa-2 [21]. The inhibition of growth at 10 µM turned out to be 92% in the test on HCT-116 [6]; 81% in the test on MIA PaCa-2 [9]; 73% in the test on A549 [11]; 85% with MCF7 [18]; 56% with PC-3 [20]. Moreover, the Activity entry in the test on HCT-116 [13], in the test on HCT-116 [19] and with HCT-116 [22] was “Dose-dependent effect” throughout.
